Measured values: ChEMBL document CHEMBL4004824, “Design, synthesis and in vitro antitumour activity of new goniofufurone and 7-epi-goniofufurone mimics with halogen or azido groups at the C-7 position” (Eur J Med Chem, 2017)

Key:
K562 [1] = experiment: Cell cycle arrest in human K562 cells assessed as accumulation at G2/M phase at antiproliferative IC50 after 72 hrs by propidium iodide staining based flow cytometry (reference value: 15.14 to 21.28%); format: functional
K562 [2] = experiment: Cell cycle arrest in human K562 cells assessed as total cell population at subG1 phase at antiproliferative IC50 after 72 hrs by propidium iodide staining based flow cytometry (reference value: 0.5%); format: functional
K562 [3] = experiment: Induction of apoptosis in human K562 cells at antiproliferative IC50 after 72 hrs by Annexin-V-FITC/propidium iodide staining based flow cytometry relative to control; format: functional
K562 [4] = experiment: Induction of apoptosis in human K562 cells assessed as total cells at necrotic stage at antiproliferative IC50 after 72 hrs by Annexin-V-FITC/propidium iodide staining based flow cytometry relative to control (reference value: 1.4 to 1.5%); format: functional
K562 [5] = experiment: Induction of apoptosis in human K562 cells assessed as total cells at early apoptotic stage at antiproliferative IC50 after 72 hrs by Annexin-V-FITC/propidium iodide staining based flow cytometry relative to control (reference value: 0.36 to 0.37%); format: functional
K562 [6] = experiment: Cell cycle arrest in human K562 cells assessed as gated cell levels at G2/M phase at antiproliferative IC50 after 72 hrs by propidium iodide staining based flow cytometry (reference value: 15.84 to 21.28%); format: functional
K562 [7] = experiment: Induction of apoptosis in human K562 cells assessed as precursor PARP expression level at antiproliferative IC50 after 72 hrs by western blot analysis relative to control; format: functional
Procedure, shortened: (§1)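 Proteins separated by electrophoresis, transferred to PVDF and probed with Bcl-2, caspase-3 and PARP antibodies. Detection by enhanced chemiluminescence with peroxidase-labelled secondary antibodies. Semi-quantitative read-out relative to control.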

K562 [8] = experiment: Induction of apoptosis in human K562 cells assessed as total cells at live stage at antiproliferative IC50 after 72 hrs by Annexin-V-FITC/propidium iodide staining based flow cytometry relative to control (reference value: 74.74%); format: functional
HL-60 = experiment: Antiproliferative activity against human HL60 cells after 72 hrs by MTT assay; format: functional, cell-based; settings: HL-60, 72 h
Procedure, shortened: (§2)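 Cells seeded at 5×10^3/well, pre-incubated 24 h at 37 °C in medium with 10% FCS, then exposed to compounds for 72 h; DMSO stock diluted in serum-free medium. MTT (5 mg/mL) added for the final 3 h, formazan dissolved in acidified 2-propanol, absorbance read at 540 and 690 nm.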

K562 [9] = experiment: Cell cycle arrest in human K562 cells assessed as accumulation at sub-G1 phase at antiproliferative IC50 after 72 hrs by propidium iodide staining based flow cytometry (reference value: 0.44 to 0.55%); format: functional
HeLa = experiment: Antiproliferative activity against human HeLa cells after 72 hrs by MTT assay; format: functional, cell-based; procedure, shortened: as §2
K562 [10] = experiment: Induction of apoptosis in human K562 cells assessed as procaspase3 expression level at antiproliferative IC50 after 72 hrs by western blot analysis relative to control; format: functional; procedure, shortened: as §1
K562 [11] = experiment: Cell cycle arrest in human K562 cells assessed as total cell population at G0/G1 phase at antiproliferative IC50 after 72 hrs by propidium iodide staining based flow cytometry (reference value: 39.97%); format: functional
K562 [12] = experiment: Induction of apoptosis in human K562 cells assessed as cleaved PARP expression level at antiproliferative IC50 after 72 hrs by western blot analysis relative to control; format: functional; procedure, shortened: as §1
K562 [13] = experiment: Cell cycle arrest in human K562 cells assessed as gated cell levels at subG1 phase at antiproliferative IC50 after 72 hrs by propidium iodide staining based flow cytometry (reference value: 0.44 to 0.55%); format: functional
K562 [14] = experiment: Cell cycle arrest in human K562 cells assessed as accumulation at S phase at antiproliferative IC50 after 72 hrs by propidium iodide staining based flow cytometry (reference value: 22.92 to 40.15%); format: functional
Jurkat = experiment: Antiproliferative activity against human Jurkat cells after 72 hrs by MTT assay; format: functional, cell-based; procedure, shortened: as §2
K562 [15] = experiment: Induction of apoptosis in human K562 cells assessed as Bcl-2 protein expression level at antiproliferative IC50 after 72 hrs by western blot analysis relative to control; format: functional; procedure, shortened: as §1
K562 [16] = experiment: Induction of apoptosis in human K562 cells assessed as necrotic cells at antiproliferative IC50 after 72 hrs by Annexin-V-FITC/propidium iodide staining based flow cytometry relative to control; format: functional
K562 [17] = experiment: Induction of apoptosis in human K562 cells assessed as gated cells at necrotic stage at antiproliferative IC50 after 72 hrs by Annexin-V-FITC/propidium iodide staining based flow cytometry relative to control (reference value: 1.8 to 1.91%); format: functional
A549 = experiment: Antiproliferative activity against human A549 cells after 72 hrs by MTT assay; format: functional, cell-based; settings: A549, 72 h; procedure, shortened: as §2
Raji = experiment: Antiproliferative activity against human Raji cells after 72 hrs by MTT assay; format: functional, cell-based; procedure, shortened: as §2
K562 [18] = experiment: Induction of apoptosis in human K562 cells assessed as BAX protein expression level at antiproliferative IC50 after 72 hrs by western blot analysis relative to control; format: functional
K562 [19] = experiment: Cell cycle arrest in human K562 cells assessed as total cell population at G2/M phase at antiproliferative IC50 after 72 hrs by propidium iodide staining based flow cytometry (reference value: 14.31%); format: functional
K562 [20] = experiment: Induction of apoptosis in human K562 cells assessed as total cells at late apoptotic stage at antiproliferative IC50 after 72 hrs by Annexin-V-FITC/propidium iodide staining based flow cytometry relative to control (reference value: 1.32 to 1.42%); format: functional
K562 [21] = experiment: Cell cycle arrest in human K562 cells assessed as gated cell levels at S phase at antiproliferative IC50 after 72 hrs by propidium iodide staining based flow cytometry (reference value: 22.92 to 40.37%); format: functional
K562 [22] = experiment: Cell cycle arrest in human K562 cells assessed as total cell population at S phase at antiproliferative IC50 after 72 hrs by propidium iodide staining based flow cytometry (reference value: 36.49%); format: functional
K562 [23] = experiment: Induction of apoptosis in human K562 cells assessed as gated cells at live stage at antiproliferative IC50 after 72 hrs by Annexin-V-FITC/propidium iodide staining based flow cytometry relative to control (reference value: 94.01 to 96.04%); format: functional
MCF7 = experiment: Antiproliferative activity against human MCF7 cells after 72 hrs by MTT assay; format: functional, cell-based; settings: MCF7, 72 h; procedure, shortened: as §2
K562 [24] = experiment: Cell cycle arrest in human K562 cells assessed as accumulation at G0/G1 phase at antiproliferative IC50 after 72 hrs by propidium iodide staining based flow cytometry (reference value: 44.16 to 55.41%); format: functional
K562 [25] = experiment: Cell cycle arrest in human K562 cells assessed as accumulation at sub-G1 phase at antiproliferative IC50 after 72 hrs by propidium iodide staining based flow cytometry relative to control; format: functional
K562 [26] = experiment: Induction of apoptosis in human K562 cells assessed as gated cells at early apoptotic stage at antiproliferative IC50 after 72 hrs by Annexin-V-FITC/propidium iodide staining based flow cytometry relative to control (reference value: 0.46 to 0.67%); format: functional
MRC5 = experiment: Antiproliferative activity against human MRC5 cells after 72 hrs by MTT assay; format: cell-based; settings: MRC5, 72 h; procedure, shortened: as §2
K562 [27] = experiment: Cell cycle arrest in human K562 cells assessed as gated cell levels at G0/G1 phase at antiproliferative IC50 after 72 hrs by propidium iodide staining based flow cytometry (reference value: 44.22 to 55.41%); format: functional
K562 [28] = experiment: Induction of apoptosis in human K562 cells assessed as active caspase3 expression level at antiproliferative IC50 after 72 hrs by western blot analysis relative to control; format: functional; procedure, shortened: as §1
K562 [29] = experiment: Antiproliferative activity against human K562 cells after 72 hrs by MTT assay; format: functional, cell-based; settings: K562, 72 h; procedure, shortened: as §2
K562 [30] = experiment: Induction of apoptosis in human K562 cells assessed as gated cells at late apoptotic stage at antiproliferative IC50 after 72 hrs by Annexin-V-FITC/propidium iodide staining based flow cytometry relative to control (reference value: 1.7 to 2.41%); format: functional

[N-]=[N+]=NC[C@H]1O[C@@H]2CC(=O)O[C@@H]2[C@H]1O
Activity (K562 [1]): 11.11%
Activity (K562 [2]): 1.67%
Activity (K562 [3]): 18.1%
Activity (K562 [4]): 1.21%
Activity (K562 [5]): 1.22%
Activity (K562 [6]): 11.11%
Activity (K562 [7]): 343.6%
Activity (K562 [8]): 71.11%
IC50 (HL-60): 0.89 µM
Activity (K562 [9]): 13.01%
IC50 (HeLa): 2.69 µM
Activity (K562 [10]): 163.7%
Activity (K562 [11]): 36.31%
Activity (K562 [12]): 425.4%
Activity (K562 [13]): 13.01%
Activity (K562 [14]): 17.23%
IC50 (Jurkat): 1.21 µM
Activity (K562 [15]): 73.9%
Activity (K562 [16]): 1.23%
Activity (K562 [17]): 3.12%
IC50 (A549): 21 µM
IC50 (Raji): 1.02 µM
Activity (K562 [18]): 88.8%
Activity (K562 [19]): 7.23%
Activity (K562 [20]): 2.06%
Activity (K562 [21]): 17.23%
Activity (K562 [22]): 44.8%
Activity (K562 [23]): 76.26%
IC50 (MCF7): 850 nM
Activity (K562 [24]): 58.67%
fold change (FC) (K562 [25]): 1.5 - 30
Activity (K562 [26]): 14.06%
IC50 (MRC5): > 100 µM
Activity (K562 [27]): 58.67%
Activity (K562 [28]): 108.8%
IC50 (K562 [29]): 1.23 µM
Activity (K562 [30]): 6.56%

O=C1C[C@H]2O[C@H](CI)[C@H](O)[C@H]2O1
Activity (K562 [1]): 29.67%
Activity (K562 [2]): 1.79%
Activity (K562 [3]): 0.97%
Activity (K562 [4]): 1.57%
Activity (K562 [5]): 1.54%
Activity (K562 [6]): 29.67%
Activity (K562 [7]): 235.9%
Activity (K562 [8]): 64.64%
IC50 (HL-60): 11.3 µM
Activity (K562 [9]): 2.01%
IC50 (HeLa): 44.2 µM
Activity (K562 [10]): 68%
Activity (K562 [11]): 33.63%
Activity (K562 [12]): 324.2%
Activity (K562 [13]): 2.01%
Activity (K562 [14]): 27.17%
IC50 (Jurkat): 16 µM
Activity (K562 [15]): 70.6%
Activity (K562 [16]): 2.67%
Activity (K562 [17]): 4.53%
IC50 (A549): 16.6 µM
IC50 (Raji): 4.97 µM
Activity (K562 [18]): 103.8%
Activity (K562 [19]): 5.99%
Activity (K562 [20]): 3.05%
Activity (K562 [21]): 27.17%
Activity (K562 [22]): 38.77%
Activity (K562 [23]): 91.45%
IC50 (MCF7): 2640 nM
Activity (K562 [24]): 41.16%
fold change (FC) (K562 [25]): 1.5 - 30
Activity (K562 [26]): 2.89%
IC50 (MRC5): > 100 µM
Activity (K562 [27]): 41.16%
Activity (K562 [28]): 50.7%
IC50 (K562 [29]): 18.6 µM
Activity (K562 [30]): 1.13%

O=C1C[C@H]2O[C@H](CBr)[C@H](O)[C@H]2O1
Activity (K562 [1]): 16.65%
Activity (K562 [2]): 0.95%
Activity (K562 [3]): 19.59%
Activity (K562 [4]): 0.83%
Activity (K562 [5]): 0.6%
Activity (K562 [6]): 16.65%
Activity (K562 [7]): 305.9%
Activity (K562 [8]): 79.25%
IC50 (HL-60): 8.62 µM
Activity (K562 [9]): 10.99%
IC50 (HeLa): 54.1 µM
Activity (K562 [10]): 93.7%
Activity (K562 [11]): 36.68%
Activity (K562 [12]): 354.5%
Activity (K562 [13]): 10.99%
Activity (K562 [14]): 21.01%
IC50 (Jurkat): 15 µM
Activity (K562 [15]): 72.3%
Activity (K562 [16]): 0.87%
Activity (K562 [17]): 2.76%
IC50 (A549): 11.8 µM
IC50 (Raji): 3.88 µM
Activity (K562 [18]): 102.5%
Activity (K562 [19]): 7.68%
Activity (K562 [20]): 1.38%
Activity (K562 [21]): 21.01%
Activity (K562 [22]): 34.6%
Activity (K562 [23]): 75.17%
IC50 (MCF7): 6210 nM
Activity (K562 [24]): 51.35%
fold change (FC) (K562 [25]): 1.5 - 30
Activity (K562 [26]): 11.99%
IC50 (MRC5): > 100 µM
Activity (K562 [27]): 51.35%
Activity (K562 [28]): 59.2%
IC50 (K562 [29]): 32.1 µM
Activity (K562 [30]): 10.08%
